Experimental data gathered from unrelated publications.
Compare with care: the assays were run in different laboratories.
Target: Serine/threonine-protein kinase D3 (PRKD3, Homo sapiens, UniProt O94806)
One construct used (O94806 1-890): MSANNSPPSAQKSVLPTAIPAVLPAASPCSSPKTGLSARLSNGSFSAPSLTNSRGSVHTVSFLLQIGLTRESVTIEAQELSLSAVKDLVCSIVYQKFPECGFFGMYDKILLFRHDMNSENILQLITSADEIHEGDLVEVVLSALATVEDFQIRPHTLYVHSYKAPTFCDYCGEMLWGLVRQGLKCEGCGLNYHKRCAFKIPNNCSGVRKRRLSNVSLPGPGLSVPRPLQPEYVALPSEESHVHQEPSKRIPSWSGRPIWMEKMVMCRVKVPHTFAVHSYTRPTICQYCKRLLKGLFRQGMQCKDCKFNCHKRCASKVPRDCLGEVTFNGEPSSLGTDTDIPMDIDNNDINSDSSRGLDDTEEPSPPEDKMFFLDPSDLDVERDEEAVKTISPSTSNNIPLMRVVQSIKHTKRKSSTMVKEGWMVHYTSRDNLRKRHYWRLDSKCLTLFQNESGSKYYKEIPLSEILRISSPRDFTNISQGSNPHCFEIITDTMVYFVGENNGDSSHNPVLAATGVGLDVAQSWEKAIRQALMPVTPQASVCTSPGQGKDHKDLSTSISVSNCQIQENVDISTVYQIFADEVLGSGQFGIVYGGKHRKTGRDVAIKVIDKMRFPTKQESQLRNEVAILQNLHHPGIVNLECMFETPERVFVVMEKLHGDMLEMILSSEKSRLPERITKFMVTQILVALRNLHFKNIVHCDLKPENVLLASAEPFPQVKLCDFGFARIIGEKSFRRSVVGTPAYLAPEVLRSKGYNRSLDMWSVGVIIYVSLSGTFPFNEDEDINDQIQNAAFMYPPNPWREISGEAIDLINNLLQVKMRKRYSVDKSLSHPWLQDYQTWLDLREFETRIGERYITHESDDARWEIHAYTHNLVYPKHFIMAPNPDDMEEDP

| SMILES | effect on | technique | tested at | remaining binding |
| --- | --- | --- | --- | --- |
| F[C@@H]1CCN(c2nccc(-c3cnn4ncccc34)n2)C1 | binding |  | 1 µM | 76% |
| O=C(Nc1c[nH]nc1C(=O)NC1CCNCC1)c1cc(F)cc(F)c1 | binding | competition with immobilised ligand | 1 µM | 100% |
| O=C(NCCCN1CCOCC1)c1ccc(Nc2nccc(-c3cc4ccccc4s3)n2)cc1 | binding | competition with immobilised ligand | 1 µM | 32% |
| Cc1nccc(COC(=O)N2C[C@@H]3[C@@H](CNC(=O)c4ccc5[nH]nnc5c4)[C@@H]3C2)n1 | cell-free assay | competition with immobilised ligand | 1 µM | 100% |
| O=C(NCCCN1CCOCC1)c1ccc(Nc2ncc(Cl)c(-c3ccc(Cl)s3)n2)cc1 | binding | competition with immobilised ligand | 1 µM | 20% |
| FC(F)(F)c1ccc2c(c1)nc(-c1cccnc1)n2C1CC1 | cell-free assay | competition with immobilised ligand | 1 µM | 100% |
| FC(F)(F)Oc1cccc(-c2cnc3ccc(-c4ccncc4)nn23)c1 | cell-free assay | competition with immobilised ligand | 5 µM | 100% |
| CC1CCCN1c1nccc(-c2cnn3ncccc23)n1 (stereo not drawn) | binding |  | 1 µM | 97% |
| Cc1cc(NC(=O)c2cccc(S(F)(F)(F)(F)F)c2)cc(-n2ccn3nc(-c4cccnc4)cc23)c1 | cell-free assay | competition with immobilised ligand | 1 µM | 100% |
| c1cncc(-c2cccc(Nc3nccc(NC4CCCCC4)n3)c2)c1 | binding | competition with immobilised ligand | 10 µM | 7.4% |
| N[C@H]1CCN(c2nccc(-c3cnn4ncccc34)n2)C1 | binding |  | 1 µM | 91% |
| O=C(c1ccc(Nc2ncc(Cl)c(-c3ccc(Cl)s3)n2)cc1)N1CCC(N2CCCC2)CC1 | binding | competition with immobilised ligand | 1 µM | 3.6% |
| CN(CCCC(F)(F)F)c1nccc(-c2cnn3ncccc23)n1 | binding |  | 1 µM | 100% |
| Cc1c[nH]c2nccc(Oc3c(F)cc(Nc4cc(Cl)nc(N)n4)cc3F)c12 | cell-free assay | competition with immobilised ligand | 0.1 µM | 100% |
| COc1cnc(Nc2cccc(S(N)(=O)=O)c2)nc1N1CCN(c2ccccc2)C(=O)C1 | binding | competition with immobilised ligand | 1 µM | 92% |
| Cc1cnn2ncc(-c3ccnc(N(C)C)n3)c2c1 | binding |  | 1 µM | 98% |
| COc1ccc2cc(OCC3(C(=O)O)CN(C(=O)c4ccc(F)cc4)C3)ccc2c1 | cell-free assay | competition with immobilised ligand | 1 µM | 91% |
| COc1cnc(Nc2cccc(S(N)(=O)=O)c2)nc1N1CCN(c2ccccc2)CC1 | binding | competition with immobilised ligand | 1 µM | 96% |
| C=CC(=O)N1CCC(C(=O)NCC(=O)N2CCN(c3nc(-c4cnc(N)nc4C(F)F)nc(N4CCOCC4)n3)CC2)CC1 | binding | competition with immobilised ligand | 1 µM | 93% |
| CN(C)C(=O)Cn1cc(-c2nc(C3(c4ccc(-c5cnc(N)nc5)cc4)CC3)no2)cn1 | cell-free assay | competition with immobilised ligand | 1 µM | 92% |
| C[C@@H]1CCN(c2nccc(-c3cnn4ncccc34)n2)C1 | binding |  | 1 µM | 100% |
